Assay results published in ChEMBL document CHEMBL1149897, “Acylated triterpenoid saponins from Schima noronhae and their cell growth inhibitory activity” (J Nat Prod, 2008).
The source made the active and inactive calls. The rule behind the calls is not given here.

Experiments:
Type in all cases: functional, cell-based
HT-29 = experiment: Cytotoxicity against human HT29 cells after 24 hrs by fluorometric microculture assay; conditions: HT-29, 24 h
HCT-116 = experiment: Cytotoxicity against human HCT116 cells after 24 hrs by fluorometric microculture assay; conditions: HCT-116, 24 h
HeLa = experiment: Cytotoxicity against human HeLa cells after 24 hrs by fluorometric microculture assay
Outline: (§1)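 DLD1 grown in RPMI 1640 with 10% FBS; HeLa in IMDM with 5% FBS; both at 37 °C, 5% CO2. Cells (6 × 10^3 per well) exposed to a range of compound concentrations for 24 h at 37 °C. Medium then removed and viability read by FMCA on a fluorescence plate reader as percent of control-well fluorescence. IC50 derived; triplicate experiments.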

DLD-1 = experiment: Cytotoxicity against human DLD1 cells after 24 hrs by fluorometric microculture assay; outline: as §1

| SMILES | IC50 (HT-29) [µg/mL] | IC50 (HCT-116) [µg/mL] | IC50 (HeLa) [µM] | Activity (DLD-1) |
| --- | --- | --- | --- | --- |
| C/C=C(/C)C(=O)O[C@H]1[C@H](OC(C)=O)C(C)(C)C[C@H]2C3=CC[C@@H]4[C@@]5(C)CC[C@H](O[C@@H]6O[C@H](C(=O)O)[C@@H](O)[C@H](O)[C@H]6O[C@@H]6O[C@@H](C)[C@H](O)[C@@H](O)[C@H]6O)C(C)(C)[C@@H]5CC[C@@]4(C)[C@]3(C)[C@@H](O)[C@@H](O)[C@]21CO | > 40 | > 40 |  |  |
| C/C=C(/C)C(=O)O[C@H]1CC(C)(C)C[C@H]2C3=CC[C@@H]4[C@@]5(C)CC[C@H](O[C@@H]6O[C@H](C(=O)O)[C@@H](O)[C@H](O[C@@H]7O[C@H](CO)[C@H](O[C@@H]8O[C@@H](C)[C@H](O)[C@@H](O)[C@H]8O)[C@H](O)[C@H]7O)[C@H]6O[C@@H]6O[C@H](CO)[C@@H](O)[C@H](O)[C@H]6O)C(C)(C)[C@@H]5CC[C@@]4(C)[C@]3(C)CC[C@@]12CO |  |  | 3.8 | Active |
| C/C=C(/C)C(=O)O[C@H]1[C@H](O)C(C)(C)C[C@H]2C3=CC[C@@H]4[C@@]5(C)CC[C@H](O[C@@H]6O[C@H](C(=O)O)[C@@H](O)[C@H](O)[C@H]6O[C@@H]6O[C@@H](C)[C@H](O)[C@@H](O)[C@H]6O)C(C)(C)[C@@H]5CC[C@@]4(C)[C@]3(C)[C@@H](O)[C@@H](O)[C@]21COC(C)=O | > 40 | > 40 |  |  |
| C/C=C(/C)C(=O)O[C@H]1[C@H](O)C(C)(C)C[C@H]2C3=CC[C@@H]4[C@@]5(C)CC[C@H](O[C@@H]6O[C@H](C(=O)O)[C@@H](O)[C@H](O)[C@H]6O[C@@H]6O[C@@H](C)[C@H](O)[C@@H](O)[C@H]6O)C(C)(C)[C@@H]5CC[C@@]4(C)[C@]3(C)[C@@H](O)[C@@H](O)[C@]21CO | > 40 | > 40 |  |  |
| C/C=C(/C)C(=O)O[C@H]1CC(C)(C)C[C@H]2C3=CC[C@@H]4[C@@]5(C)CC[C@H](O[C@@H]6O[C@H](C(=O)O)[C@@H](O)[C@H](O[C@@H]7O[C@H](CO)[C@H](O[C@@H]8O[C@@H](C)[C@H](O)[C@@H](O)[C@H]8O)[C@H](O)[C@H]7O)[C@H]6O[C@@H]6O[C@H](CO)[C@@H](O)[C@H](O)[C@H]6O)C(C)(C)[C@@H]5CC[C@@]4(C)[C@]3(C)[C@@H](O)[C@@H](O)[C@@]12CO |  |  | 5.5 | Active |
